Reference: ChEMBL document CHEMBL3745620, “Design and Synthesis of DiselenoBisBenzamides (DISeBAs) as Nucleocapsid Protein 7 (NCp7) Inhibitors with anti-HIV Activity” (J Med Chem, 2015)
pEC50: −log10 of the molar value. Activity calls are given as the source filed them. No cut-off for these calls is given here.

How the values were obtained:
[1] = tested on: Human immunodeficiency virus 1; test: Antiviral activity against HIV1 3B infected in human MT4 cells assessed as protection against virus-induced cytopathic effect after 5 days by MTT assay; assay type: functional, organism-based; settings: Human immunodeficiency virus 1, 3B, MT4, 120 h
Procedure, shortened: (§1)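 MT-4 cells in RPMI 1640 with 10% heat-inactivated FCS, resuspended at 6 x 10^5 cells/ml. Compounds added at start in serial 5-fold dilutions, triplicate wells, to mock- and virus-infected cells (100-300 CCID50 per well). After 5 days, viability by MTT reduction (OD540). […] Mean ± SD, at least two experiments.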

[2] = tested on: Human immunodeficiency virus 2; test: Antiviral activity against HIV2 ROD infected in human MT4 cells assessed as protection against virus-induced cytopathic effect after 5 days by MTT assay; assay type: functional, organism-based; settings: Human immunodeficiency virus 2, ISOLATE ROD, MT4, 120 h; procedure, shortened: as §1
[3] = Cytotoxicity against human MT4 cells assessed as cell viability after 5 days by MTT assay; assay type: cell-based
Procedure, shortened: (§2)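 Compounds added at start in serial 5-fold dilutions, triplicate wells, to mock- and virus-infected cells (100-300 CCID50 per well). After 5 days, viability by MTT reduction (OD540). Mean ± SD, at least two experiments.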

[4] = Selectivity index, ratio of CC50 for human MT4 cells to EC50 for HIV1 3B; assay type: toxicity, cell-based; settings: read-out: Ratio CC50/EC50; procedure, shortened: as §2
[5] = Selectivity index, ratio of CC50 for human MT4 cells to EC50 for HIV-2 ROD; assay type: toxicity, cell-based; settings: read-out: Ratio CC50/EC50; procedure, shortened: as §2
[6] = tested on: Human immunodeficiency virus 1; test: Antiviral activity against HIV1 3B infected in human MT4 cells assessed as inhibition of viral replication by measuring p24 Ag production at 2 ug/ml measured at 31 hrs post infection by ELISA; assay type: functional, organism-based
Procedure, shortened: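 MT-4 cells infected with HIV-1 IIIB at m.o.i. 0.5, 1 h adsorption, then seeded at 45,000 cells/well at 37°C. Compound added at times from 0 to 25 h post-infection. Read-out was p24 in supernatant by ELISA at 31 h post-infection.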

HuT78 = test: Inhibition of NCp7 of HIV1 3B persistently infected in HUT78 cells assessed as accumulation of unprocessed Gag polyprotein after 43 hrs by Western blot analysis; assay type: cell-based; settings: Human immunodeficiency virus 1
Procedure, shortened: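 Washed HuT-78(IIIB) cells (2x10^5 in 1 ml) treated with compound for 43 h at 37°C. Virions pelleted from clarified supernatant (36,670 g, 2 h, 4°C), lysed, run on SDS-PAGE and transferred to PVDF. Blot probed with mouse anti-p24 (1:5000), then HRP anti-mouse (1:2500), with chemiluminescent detection.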

[7] = tested on: Human immunodeficiency virus 1; test: Antiviral activity against NRTI/NNRTI-resistant HIV1 L6 harboring reverse transcriptase V75I/F77L/K103N/F116Y/Q151M/M184V mutant infected in human MT4 cells; assay type: functional, organism-based; settings: Human immunodeficiency virus 1, L6, MT4
Procedure, shortened: (§3)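 MT-4 cells in RPMI 1640 with 10% heat-inactivated FCS were infected at the start of the experiment, with compound added across serial 5-fold dilutions in triplicate wells. Cells were seeded at 6 x 10^5 cells/ml. After 5 days, protection against virus-induced cytopathic effect was read by MTT reduction at OD540. […] Values are means ± SD of at least two experiments.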

[8] = tested on: Human immunodeficiency virus 1; test: Antiviral activity against AZT-resistant HIV1 ADP/141 harboring reverse transcriptase D67N/K70R/T215F/K219Q mutant infected in human MT4 cells; assay type: functional, organism-based; settings: Human immunodeficiency virus 1, ADP/141, MT4; procedure, shortened: as §3
[9] = tested on: Human immunodeficiency virus 1; test: Antiviral activity against HIV1 3B persistently infected in HUT78 cells assessed as reduction of p24 production after 43 hrs by ELISA; assay type: functional, organism-based; settings: Human immunodeficiency virus 1, 3B, HuT78, 43 h
Procedure, shortened: (§4)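 Chronically HIV-1 IIIB-infected HuT-78 cells washed four times in PBS to remove free virions and seeded at 2 × 10^5 cells/well with 7 serial 5-fold compound dilutions for 43 h at 37°C. Supernatant p24 measured by ELISA. Cytotoxicity was run in parallel by MTT plus microscopy. SI = CC50/EC50. Mean ± SD, ≥2 experiments.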

[10] = Cytotoxicity against human HUT78 cells assessed as reduction in cell viability after 5 days by MTT assay; assay type: cell-based
[11] = Selectivity index, ratio of CC50 for human HUT78 cells to EC50 for HIV1 3B; assay type: toxicity, cell-based; settings: read-out: Ratio CC50/EC50; procedure, shortened: as §4
[12] = tested on: Human immunodeficiency virus 1; test: Antiviral activity against NNRTI-resistant HIV1 RES056 harboring reverse transcriptase K103N/181C double mutant infected in human MT4 cells; assay type: functional, organism-based; settings: Human immunodeficiency virus 1, RES056, MT4; procedure, shortened: as §3
[13] = Antiviral activity against nevirapine-resistant SIV mac251 infected in human MT4 cells; assay type: functional, cell-based; settings: Simian immunodeficiency virus; procedure, shortened: as §3
[14] = tested on: Human immunodeficiency virus 1; test: Antiviral activity against ritonavir-resistant HIV1 3B/RIT infected in human MT4 cells; assay type: functional, organism-based; settings: Human immunodeficiency virus 1, 3B/RIT; procedure, shortened: as §3
[15] = tested on: Human immunodeficiency virus 1; test: Antiviral activity against ritonavir-resistant HIV1 B12 harboring […] L10I/I15V/I54V/L63P/V82A/I85V mutant infected in human MT4 cells; assay type: functional, organism-based; settings: Human immunodeficiency virus 1, B12, MT4; procedure, shortened: as §3

Compound | pEC50 [1] | pEC50 [2] | CC50 at 120 h [3] [µM] | selectivity ratio [4] | selectivity ratio [5] | inhibition [6] | inhibition (HuT78) | pEC50 [7] | pEC50 [8] | pEC50 [9] | CC50 at 120 h [10] [µM] | selectivity ratio [11] | pEC50 [12] | pEC50 [13] | pEC50 [14] | pEC50 [15]
CC[C@H](C)[C@H](NC(=O)c1ccccc1[Se][Se]c1ccccc1C(=O)N[C@H](C(=O)OC)[C@@H](C)CC)C(=O)OC | 6.08 | ≤ 5.90 | 2.99 | 4 | ≤ 2 | Active | – | – | – | – | – | – | – | – | – | –
CCOC(=O)CC[C@H](NC(=O)c1ccccc1[Se][Se]c1ccccc1C(=O)N[C@@H](CCC(=O)OCC)C(=O)OCC)C(=O)OCC | ≤ 6.17 | ≤ 6.14 | 2.8 | ≤ 4 | ≤ 4 | Active | – | – | – | – | – | – | – | – | – | –
NS(=O)(=O)c1ccc(NC(=O)c2cccnc2[Se][Se]c2ncccc2C(=O)Nc2ccc(S(N)(=O)=O)cc2)cc1 | 5.42 | ≤ 5.51 | 19.2 | 5 | ≤ 6 | Active | Dose-dependent effect | – | – | – | – | – | – | – | – | –
Cc1cn([C@H]2C[C@H](N=[N+]=[N-])[C@@H](CO)O2)c(=O)[nH]c1=O [ZIDOVUDINE] | 8.00 | 8.10 | > 7.48 | > 748 | > 935 | – | Dose-dependent effect | < 5.13 | 7.52 | – | – | – | – | – | – | –
CC1CNC(=O)c2ccccc2SSc2ccccc2C(=O)N1 (stereo unspecified) | – | – | – | – | – | – | Dose-dependent effect | – | – | < 5.12 | > 7.5 | > 54 | – | – | – | –
COC(=O)[C@@H]1CCCN1C(=O)c1ccccc1[Se][Se]c1ccccc1C(=O)N1CCC[C@H]1C(=O)OC | ≤ 5.36 | 5.34 | 10.1 | ≤ 2 | 2 | Active | – | – | – | – | – | – | – | – | – | –
O=C(O)CNC(=O)c1ccccc1SSc1ccccc1C(=O)NCC(=O)O | < 4.24 | < 4.24 | 58.1 | < 1 | < 1 | Active | – | – | – | – | – | – | – | – | – | –
Cc1ccnc2c1NC(=O)c1cccnc1N2C1CC1 [NEVIRAPINE] | 6.55 | < 4.82 | > 15 | > 60 | – | – | – | < 4.82 | – | 6.59 | > 14 | – | < 4.82 | < 4.82 | – | –
NS(=O)(=O)c1ccc(NC(=O)c2ccccc2[Se][Se]c2ccccc2C(=O)Nc2ccc(S(N)(=O)=O)cc2)cc1 | 5.55 | 5.52 | 17.4 | 6 | 6 | Active | Dose-dependent effect | – | – | 5.08 | > 35 | > 4 | – | – | – | –
COC(=O)[C@H](C)NC(=O)c1ccccc1[Se][Se]c1ccccc1C(=O)N[C@@H](C)C(=O)OC | 5.50 | 5.71 | 15.8 | 5 | 8 | Active | – | – | – | – | – | – | – | – | – | –
NS(=O)(=O)c1ccc(OC(=O)c2ccccc2[Se][Se]c2ccccc2C(=O)Oc2ccc(S(N)(=O)=O)cc2)cc1 | < 4.73 | < 4.73 | 18.6 | < 1 | < 1 | Active | Dose-dependent effect | – | – | – | – | – | – | – | – | –
O=C(O)[C@@H]1CCCN1C(=O)c1ccccc1[Se][Se]c1ccccc1C(=O)N1CCC[C@H]1C(=O)O | < 3.82 | < 3.82 | 152 | < 1 | < 1 | Active | Dose-dependent effect | – | – | – | – | – | – | – | – | –
C[C@H](NC(=O)c1ccccc1[Se][Se]c1ccccc1C(=O)N[C@@H](C)C(=O)O)C(=O)O | 4.99 | 5.27 | 138 | 13 | 26 | Active | Dose-dependent effect | – | – | – | – | – | – | – | – | –
O=C(O)C[C@H](NC(=O)c1ccccc1[Se][Se]c1ccccc1C(=O)N[C@@H](CC(=O)O)C(=O)O)C(=O)O | < 3.82 | < 3.82 | 151 | < 1 | < 1 | Active | Dose-dependent effect | – | – | – | – | – | – | – | – | –
CC(C)c1nc(CN(C)C(=O)N[C@H](C(=O)N[C@@H](Cc2ccccc2)C[C@H](O)[C@H](Cc2ccccc2)NC(=O)OCc2cncs2)C(C)C)cs1 [RITONAVIR] | 7.05 | 6.85 | – | – | – | Active | Dose-dependent effect | – | – | 4.54 | – | – | – | 6.85 | 5.56 | 5.89
CC(C)[C@H](NC(=O)c1ccccc1[Se][Se]c1ccccc1C(=O)N[C@H](C(=O)O)C(C)C)C(=O)O | 4.86 | 4.84 | 136 | 10 | 9 | Active | Dose-dependent effect | – | – | – | – | – | – | – | – | –
CCOC(=O)CNC(=O)c1ccccc1[Se][Se]c1ccccc1C(=O)NCC(=O)OCC | 6.04 | 6.13 | 6.26 | 7 | 9 | Active | – | – | – | – | – | – | – | – | – | –
NS(=O)(=O)c1ccc(NC(=O)c2ccccc2SSc2ccccc2C(=O)Nc2ccc(S(N)(=O)=O)cc2)cc1 | 5.52 | 6.25 | 10.5 | 6 | 30 | – | – | – | – | 5.58 | 18.4 | 6.9 | – | – | – | –
COC(=O)C[C@H](NC(=O)c1ccccc1[Se][Se]c1ccccc1C(=O)N[C@@H](CC(=O)OC)C(=O)OC)C(=O)OC | ≤ 5.50 | ≤ 5.56 | 9.74 | ≤ 3 | ≤ 3 | Active | – | – | – | – | – | – | – | – | – | –
